Assay results taken from ChEMBL document CHEMBL1681634, “Acyloxy nitroso compounds as nitroxyl (HNO) donors: kinetics, reactions with thiols, and vasodilation properties” (J Med Chem, 2011).
Where a name gives a salt, the structure may show the parent alone. Active and inactive are the calls of the source. The rule behind the calls is not given here.

Experiments:
Thoracic aorta [1] = assay: Potentiation of 1-Nitrosocyclohexyl acetate induced- vasodilatory activity in Sprague-Dawley rat thoracic aorta at 1 mM; assay type: functional, tissue-based
Outline: (§1)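 Male Sprague-Dawley rat (200-250 g) thoracic aorta rings, 2-4 mm, in Krebs-Henseleit buffer at 37°C, pH 7.45, 2 g basal tension, 1 hr equilibration, 70 mM KCl viability check. Pretreated with L-NAME (100 μM) and indomethacin (5 μM), then preconstricted with phenylephrine (100 nM). Donors added cumulatively; relaxation is delta tension as percent of maximal PE constriction. Sigmoidal fits by non-linear regression give EC50.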

Thoracic aorta [2] = assay: Potentiation of MahmaNonoate induced- vasodilatory activity in Sprague-Dawley rat thoracic aorta at 1 mM; assay type: functional, tissue-based; outline: as §1
Thoracic aorta [3] = assay: Potentiation of 1-Nitrosocyclohexyl trifluoroacetate induced- vasodilatory activity in Sprague-Dawley rat thoracic aorta at 1 mM; assay type: functional, tissue-based; outline: as §1
Thoracic aorta [4] = assay: Potentiation of Angeli's salt induced- vasodilatory activity in Sprague-Dawley rat thoracic aorta at 1 mM; assay type: functional, tissue-based; outline: as §1
Thoracic aorta [5] = assay: Vasodilatory activity in Sprague-Dawley rat thoracic aorta assessed as relaxation of phenylephrine-induced vasoconstriction at 0.01 nM to 100 uM; assay type: functional, tissue-based; outline: as §1
Thoracic aorta [6] = assay: Vasodilatory activity in Sprague-Dawley rat thoracic aorta assessed as relaxation of phenylephrine-induced vasoconstriction compound treated 5 mins after 200 uM NO-scavenger C-PTIO treatment; assay type: functional, tissue-based; outline: as §1
Thoracic aorta [7] = assay: Vasodilatory activity in Sprague-Dawley rat thoracic aorta assessed as relaxation of phenylephrine-induced vasoconstriction compound treated 5 mins after 1 uM soluble guanylate cyclase inhibitor ODQ treatment; assay type: functional, tissue-based; outline: as §1
Thoracic aorta [8] = assay: Inhibition of Angeli's salt induced- vasodilatory activity in Sprague-Dawley rat thoracic aorta at 0.1 to 1 mM; assay type: functional, tissue-based; outline: as §1
Thoracic aorta [9] = assay: Inhibition of 1-Nitrosocyclohexyl acetate induced- vasodilatory activity in Sprague-Dawley rat thoracic aorta at 0.1 to 1 mM; assay type: functional, tissue-based; outline: as §1
Thoracic aorta [10] = assay: Inhibition of 1-Nitrosocyclohexyl trifluoroacetate induced- vasodilatory activity in Sprague-Dawley rat thoracic aorta at 0.1 to 1 mM; assay type: functional, tissue-based; outline: as §1
Thoracic aorta [11] = assay: Vasodilatory activity in Sprague-Dawley rat thoracic aorta assessed as relaxation of phenylephrine-induced vasoconstriction at 0.01 nM to 1 uM in presence 100 U/ml SOD at 21% oxygen; assay type: functional, tissue-based; outline: as §1
Rattus norvegicus [12] = species on record: Rattus norvegicus; assay: Vasodilatory activity in rat thoracic aorta assessed as relaxation of phenylephrine-induced vasoconstriction
Thoracic aorta [13] = assay: Vasodilatory activity in Sprague-Dawley rat thoracic aorta assessed as relaxation of phenylephrine-induced vasoconstriction at 0.01 nM to 1 uM in presence of 21% oxygen; assay type: functional, tissue-based; outline: as §1
Thoracic aorta [14] = assay: Vasodilatory activity in Sprague-Dawley rat thoracic aorta assessed as relaxation of phenylephrine-induced vasoconstriction at 0.01 nM to 1 uM in presence of 1% oxygen; assay type: functional, tissue-based; outline: as §1
Rattus norvegicus [15] = species on record: Rattus norvegicus; assay: Vasodilatory activity in rat aorta assessed as relaxation of phenylephrine-induced vasoconstriction
Rattus norvegicus [16] = species on record: Rattus norvegicus; assay: Ratio of compound EC50 to Angeli's salt EC50 for vasodilatory activity in rat aorta
Rattus norvegicus [17] = species on record: Rattus norvegicus; assay: Ratio of compound EC50 to Angeli's salt EC50 for vasodilatory activity in rat thoracic aorta

Row | Structure (SMILES) | Activity (Thoracic aorta [1]) | Activity (Thoracic aorta [2]) | Activity (Thoracic aorta [3]) | Activity (Thoracic aorta [4]) | Activity (Thoracic aorta [5]) | Activity (Thoracic aorta [6]) | Activity (Thoracic aorta [7]) | inhibition (Thoracic aorta [8]) | inhibition (Thoracic aorta [9]) | inhibition (Thoracic aorta [10]) | Activity (Thoracic aorta [11]) | EC50 (Rattus norvegicus [12]) | Activity (Thoracic aorta [13]) | Activity (Thoracic aorta [14]) | EC50 (Rattus norvegicus [15]) | Ratio EC50 (Rattus norvegicus [16]) | Ratio EC50 (Rattus norvegicus [17])
1 | CC(=O)N[C@@H](CS)C(=O)O | inactive | inactive | Active | Active |  |  |  |  |  |  |  |  |  |  |  |  | 
2 | CNCCCCCCN(C)N(O)N=O | inactive | inactive |  |  | Dose-dependent effect | inactive | inactive |  |  |  |  |  |  |  |  |  | 
3 | N[C@@H](CCC(=O)N[C@@H](CS)C(=O)NCC(=O)O)C(=O)O |  |  |  |  |  |  |  | Active | inactive | Active |  |  |  |  |  |  | 
4 | CC(=O)OC1(N=O)CCCCC1 [1-NITROSOCYCLOHEXYL ACETATE] | inactive | inactive |  |  | Dose-dependent effect | inactive | inactive |  | inactive |  | Active | 10000 nM | Active | Active | 10000 nM |  | 
5 | O=NC1(OC(=O)C(F)(F)F)CCCCC1 [1-NITROSOCYCLOHEXYL TRIFLUOROACETATE] |  |  | Active | Active | Dose-dependent effect | inactive | inactive | Active |  | Active | Active | 880 nM | Active | Active | 880 nM | 10 | 10
6 | [O-][N+]([O-])=NO [ANGELI'S SALT] |  |  | Active | Active | Dose-dependent effect | inactive | inactive | Active |  | Active | Active | 82 nM | Active | inactive | 82 nM |  | 
